# Assay results reported in publication PMC12166256 (Clinical Pharmacology and Therapeutics, 2025).
# Key:
# [1] = Food effect study: plasma pharmacokinetics; assay type: in vivo, human; settings: for AUC (0 to infinity), geometric mean / AUC (0 to infinity), mean ± SD / C max, geometric mean / C max, mean ± SD / t 1/2z, geometric mean / t 1/2z, mean ± SD / t lag, median / t max, median: 200 mg single dose
# [2] = MAD study: plasma and urine pharmacokinetics; assay type: in vivo, human
# How it was run: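 Healthy males got oral doses for 14 days: 100 mg once daily fasted, or 100, 200 or 300 mg twice daily fed. Plasma was drawn pre-dose and […] on Day 1, pre-dose and at 3 h on Days 4, 7 and 12, and up to 120 h after the final Day 14 morning dose. Urine was collected over 24 h at steady state. LC–MS/MS, LLOQ 2 ng/mL; non-compartmental analysis.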
# [3] = MAD 24-hour urine Day 13, 100 mg BID fed
# [4] = MAD 24-hour urine Day 13, 100 mg QD fasted
# [5] = MAD 24-hour urine Day 13, 200 mg BID fed
# [6] = MAD 24-hour urine Day 13, 300 mg BID fed
# [7] = MAD Day 1 first dose, 100 mg BID fed
# [8] = MAD Day 1 first dose, 100 mg QD fasted
# [9] = MAD Day 1 first dose, 100 mg QD fasted, calculated by extrapolation
# [10] = MAD Day 1 first dose, 200 mg BID fed
# [11] = MAD Day 1 first dose, 300 mg BID fed
smiles,measurement,setting,value
CN1C(=O)c2cccc(OC(F)F)c2[C@H]2C[C@@H]1c1nc3ccc(-c4cnc(C5(N)CCC5)nc4)cc3n12 [Balinatunfib],AUC higher in the fed state than in the fasted state,[1]; 200 mg,18%
same,AUClast higher in the fed state than in the fasted state,[1]; 200 mg,16%
same,C max higher in the fed state than in the fasted state,[1]; 200 mg,14%
same,"delay of maximum plasma concentrations, fed compared to fasted",[1]; 200 mg,1 h
same,"AUC (0 to infinity), geometric mean",[1]; fasted,"(2,010) [26] ng·h/mL"
same,"AUC (0 to infinity), mean ± SD",[1]; fasted,"2,060 ± 539 ng·h/mL"
same,"C max, geometric mean",[1]; fasted,(119) [32] ng/mL
same,"C max, mean ± SD",[1]; fasted,123 ± 39.5 ng/mL
same,"t 1/2z, geometric mean",[1]; fasted,(21.9) [23] h
same,"t 1/2z, mean ± SD",[1]; fasted,22.5 ± 5.23 h
same,"t lag, median",[1]; fasted,0.00 h
same,"t max, median",[1]; fasted,3.00 h
same,"AUC (0 to infinity), geometric mean",[1]; fed,"(2,340) [33] ng·h/mL"
same,"AUC (0 to infinity), mean ± SD",[1]; fed,"2,430 ± 815 ng·h/mL"
same,"C max, geometric mean",[1]; fed,(132) [35] ng/mL
same,"C max, mean ± SD",[1]; fed,138 ± 48.1 ng/mL
same,"t 1/2z, geometric mean",[1]; fed,(27.3) [18] h
same,"t 1/2z, mean ± SD",[1]; fed,27.6 ± 4.84 h
same,"t lag, median",[1]; fed,0.00 h
same,"t max, median",[1]; fed,4.00 h
same,"AUC geometric mean ratio, point estimate","[1]; 200 mg, fed vs. fasted",1.18
same,"AUClast geometric mean ratio, point estimate","[1]; 200 mg, fed vs. fasted",1.16
same,"C max geometric mean ratio, point estimate","[1]; 200 mg, fed vs. fasted",1.14
same,effect of food on the PK characteristics,[1]; high-fat meal,no relevant effects
same,time to steady state (90% CI),"[2]; BID dosing, fed",5.45 (5.36–5.92) days
same,"Fe0-24 (fraction of dose excreted unchanged in urine), mean ± SD",[2]; [3],9.41 ± 4.66%
same,"Fe0-24, geometric mean",[2]; [3],(8.18) [50] %
same,"Fe0-24 (fraction of dose excreted unchanged in urine), mean ± SD",[2]; [4],9.07 ± 1.85%
same,"Fe0-24, geometric mean",[2]; [4],(8.91) [20] %
same,"Fe0-24 (fraction of dose excreted unchanged in urine), mean ± SD",[2]; [5],11.9 ± 3.54%
same,"Fe0-24, geometric mean",[2]; [5],(11.4) [30] %
same,"Fe0-24 (fraction of dose excreted unchanged in urine), mean ± SD",[2]; [6],15.6 ± 4.40%
same,"Fe0-24, geometric mean",[2]; [6],(15.0) [28] %
same,"AUC0-12, geometric mean",[2]; [7],(324) [53] ng·h/mL
same,"AUC0-12, mean ± SD",[2]; [7],364 ± 194 ng·h/mL
same,"C av, geometric mean",[2]; [7],(27.0) [53] ng/mL
same,"C av, mean ± SD",[2]; [7],30.4 ± 16.2 ng/mL
same,"C max, geometric mean",[2]; [7],(38.1) [50] ng/mL
same,"C max, mean ± SD",[2]; [7],42.6 ± 21.2 ng/mL
same,"t max, median (min, max)",[2]; [7],"6.00 (2.00, 8.00) h"
same,"AUC0-12, geometric mean",[2]; [8],(527) [35] ng·h/mL
same,"AUC0-12, mean ± SD",[2]; [8],559 ± 194 ng·h/mL
same,"C av, geometric mean",[2]; [8],(28.1) [32] ng/mL
same,"C av, mean ± SD",[2]; [8],29.5 ± 9.33 ng/mL
same,"C max, geometric mean",[2]; [8],(83.1) [38] ng/mL
same,"C max, mean ± SD",[2]; [8],88.6 ± 34.0 ng/mL
same,"t max, median (min, max)",[2]; [8],"3.00 (3.00, 3.00) h"
same,"AUC0-24, geometric mean",[2]; [9],674 ng·h/mL
same,"AUC0-24, mean ± SD",[2]; [9],708 ± 224 ng·h/mL
same,"AUC0-12, geometric mean",[2]; [10],"(1,080) [31] ng·h/mL"
same,"AUC0-12, mean ± SD",[2]; [10],"1,130 ± 354 ng·h/mL"
same,"C av, geometric mean",[2]; [10],(90.3) [31] ng/mL
same,"C av, mean ± SD",[2]; [10],94.5 ± 29.5 ng/mL
same,"C max, geometric mean",[2]; [10],(132) [32] ng/mL
same,"C max, mean ± SD",[2]; [10],139 ± 43.9 ng/mL
same,"t max, median (min, max)",[2]; [10],"5.00 (2.00, 6.00) h"
same,"AUC0-12, geometric mean",[2]; [11],"(2,180) [32] ng·h/mL"
same,"AUC0-12, mean ± SD",[2]; [11],"2,280 ± 725 ng·h/mL"
same,"C av, geometric mean",[2]; [11],(182) [32] ng/mL
same,"C av, mean ± SD",[2]; [11],190 ± 60.4 ng/mL
same,"C max, geometric mean",[2]; [11],(268) [31] ng/mL
same,"C max, mean ± SD",[2]; [11],278 ± 85.4 ng/mL
same,"t max, median (min, max)",[2]; [11],"4.00 (3.00, 6.00) h"
same,"AUC0-tau, geometric mean","[2]; MAD Day 14, 100 mg BID fed","(1,690) [48] ng·h/mL"
same,"AUC0-tau, mean ± SD","[2]; MAD Day 14, 100 mg BID fed","1,860 ± 892 ng·h/mL"
same,"C av, geometric mean","[2]; MAD Day 14, 100 mg BID fed",(141) [48] ng/mL
same,"C av, mean ± SD","[2]; MAD Day 14, 100 mg BID fed",155 ± 74.4 ng/mL
same,"C max, geometric mean","[2]; MAD Day 14, 100 mg BID fed",(173) [46] ng/mL
same,"C max, mean ± SD","[2]; MAD Day 14, 100 mg BID fed",189 ± 86.3 ng/mL
same,"C trough, geometric mean","[2]; MAD Day 14, 100 mg BID fed",(122) [52] ng/mL
same,"C trough, mean ± SD","[2]; MAD Day 14, 100 mg BID fed",136 ± 70.8 ng/mL
same,"CLss/F, geometric mean","[2]; MAD Day 14, 100 mg BID fed",(59.1) [44] L/h
same,"CLss/F, mean ± SD","[2]; MAD Day 14, 100 mg BID fed",64.6 ± 28.2 L/h
same,"FLrel (relative fluctuation), geometric mean","[2]; MAD Day 14, 100 mg BID fed",(46.1) [20] %
